Laboratory results published in ChEMBL document CHEMBL1143679, “Anti-inflammatory thiazine alkaloids isolated from the New Zealand ascidian Aplidium sp.: inhibitors of the neutrophil respiratory burst in a model of gouty arthritis” (J Nat Prod, 2007).
Calls of active or inactive are those of the source.

Assays:
[1] = test system: HL-60; experiment: Antiproliferative activity against human HL60 cells after 48 hrs by MTT assay; details: HL-60, 48 h
[2] = test system: Neutrophil; experiment: Inhibition of PMA-stimulated superoxide production in human neutrophils; assay type: functional, cell-based
Method in brief: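 Neutrophils in HBSS, 1 × 10⁶ cells/well, preincubated 30 min with graded compound concentrations (HBSS, 1% v/v DMSO). WST-1 added (final 0.35 mM), then PMA (final 0.295 µM). Dye reduction read in real time at 450 nm for 20 min at 37 °C. Rate compared with buffer-treated cells; AI50 is the concentration giving 50% inhibition.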

[3] = test system: Mus musculus; experiment: Inhibition of urate-induced neutrophil recruitment into peritoneal cavity in mouse at 25 umol/kg; assay type: functional
Method in brief: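 In the ip MSU (3 mg) mouse model with oral gavage dosing, peritoneal lavage was taken at 4 h. Total cells were counted. A cytocentrifuged aliquot was stained with Diff-Quick, and the neutrophil percentage was scored microscopically by standard histological criteria.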

[4] = Inhibition of superoxide production by xanthine/xanthine oxidase method; assay type: functional
Method in brief: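 Cell-free enzyme assay. Graded compound dilutions were prepared in 0.1 M Tris pH 7.4, 0.2 mM EDTA, 1% v/v DMSO. Final WST-1 0.35 mM, xanthine 2.38 mM and xanthine oxidase 15 mU/mL. Absorbance at 450 nm was read in real time for 20 min at 37 °C. The rate was compared with buffer controls, and the 50% inhibitory concentration was reported.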

[5] = test system: Mus musculus; experiment: Inhibition of superoxide production in peritoneal neutrophils of C57BL/6 gouty mouse at 25.6 umol/kg, po after 4 hrs relative to monosodium urate; assay type: functional; details: C57BL/6, po
Method in brief: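 Male C57BL/6 mice, 8–12 weeks, received MSU crystals (3 mg in 500 µL PBS pH 7.4) ip, with oral gavage of compound (25.6 µmol/kg) at the same time. PBS-gavaged controls; colchicine given sc at 5 µmol/kg. After 4 h, peritoneal lavage with heparinized PBS. Cells adjusted to 1 × 10⁶ neutrophils/mL; PMA-triggered WST-1 reduction measured per million neutrophils, relative to MSU-only mice.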

| SMILES | IC50 [1] | IC50 [2] | IC50 [4] | Activity [3] | inhibition in vivo at 25.6 µmol/kg [5] | inhibition in vivo at 25 µmol/kg [3] |
| --- | --- | --- | --- | --- | --- | --- |
| O=C(O)c1ccc2c(n1)C(=O)C1=C(C2=O)S(=O)(=O)CCN1 [ACIDIATHIAZONE A] |  |  | 55.9 µM | inactive | 23% |  |
| Oc1ncnc2[nH]ncc12 [ALLOPURINOL] |  |  | 42.2 µM |  |  |  |
| O=C(O)c1ccc2c(n1)C(=O)C1=C(NC=CS1(=O)=O)C2=O [ASCIDIATHIAZONE B] | 16.7 µM | 0.44 µM | 17.9 µM | inactive | 59% |  |
| CN(Cc1cnc2nc(N)nc(N)c2n1)c1ccc(C(=O)N[C@@H](CCC(=O)O)C(=O)O)cc1 [METHOTREXATE] | 0.00692 µM |  |  |  |  |  |

Continued, in another order:

| IC50 [1] | IC50 [2] | IC50 [4] | SMILES | Activity [3] | inhibition in vivo at 25.6 µmol/kg [5] | inhibition in vivo at 25 µmol/kg [3] |
| --- | --- | --- | --- | --- | --- | --- |
| 96.9 µM | 277 µM |  | COC(=O)c1ccc2cccc(O)c2n1 |  |  |  |
| 4.11 µM | 1.75 µM |  | COC(=O)c1ccc2c(n1)C(=O)C=CC2=O |  |  |  |
|  |  | 18.2 µM | COC(=O)c1ccc2c(n1)C(=O)C1=C(C2=O)S(=O)(=O)CCN1 [ASCIDIATHIAZONE A METHYL ESTER] |  | 84% | 60% |
